Data as given in ChEMBL document CHEMBL2157978, “Design, synthesis, and biological evaluation of nonsteroidal cycloalkane[d]isoxazole-containing androgen receptor modulators” (J Med Chem, 2012).
The source made the active and inactive calls. How the calls were made is not given here.

target: T1, Androgen receptor (Homo sapiens) (UniProt P10275); assay: Agonist activity at wild type human androgen receptor expressed in COS-1 cells co-transfected with pSG5 assessed as effect on testosterone induced luciferase activity at 10 uM after 18 hrs relative untreated control; type: functional, cell-based
T1 sequence (whole entry): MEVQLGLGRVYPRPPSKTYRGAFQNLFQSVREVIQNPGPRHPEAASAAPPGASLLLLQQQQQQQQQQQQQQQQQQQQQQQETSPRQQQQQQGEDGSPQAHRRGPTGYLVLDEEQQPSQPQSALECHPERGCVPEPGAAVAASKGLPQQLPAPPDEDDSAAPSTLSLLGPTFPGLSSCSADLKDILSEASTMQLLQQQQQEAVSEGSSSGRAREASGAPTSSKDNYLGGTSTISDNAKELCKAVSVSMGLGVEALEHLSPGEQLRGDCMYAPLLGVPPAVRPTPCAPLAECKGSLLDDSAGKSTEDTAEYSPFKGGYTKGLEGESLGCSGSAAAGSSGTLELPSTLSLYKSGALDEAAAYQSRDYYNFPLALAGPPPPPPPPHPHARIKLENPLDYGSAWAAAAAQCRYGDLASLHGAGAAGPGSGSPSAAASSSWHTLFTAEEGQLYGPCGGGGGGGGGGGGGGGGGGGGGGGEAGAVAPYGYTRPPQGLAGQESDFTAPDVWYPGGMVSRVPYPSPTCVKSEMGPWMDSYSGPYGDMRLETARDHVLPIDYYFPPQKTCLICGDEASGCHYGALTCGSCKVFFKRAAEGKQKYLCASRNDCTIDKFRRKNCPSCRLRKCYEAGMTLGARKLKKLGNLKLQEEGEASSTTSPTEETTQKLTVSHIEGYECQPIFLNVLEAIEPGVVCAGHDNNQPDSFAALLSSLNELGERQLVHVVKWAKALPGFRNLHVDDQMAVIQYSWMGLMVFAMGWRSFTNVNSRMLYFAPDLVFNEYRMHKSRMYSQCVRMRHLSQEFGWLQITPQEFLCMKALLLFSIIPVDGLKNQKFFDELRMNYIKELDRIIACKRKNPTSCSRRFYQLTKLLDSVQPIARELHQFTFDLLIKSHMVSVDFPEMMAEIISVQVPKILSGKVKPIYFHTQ

Structure (SMILES) | Activity
O=[N+]([O-])c1ccc(C2=NOC3CCCCC23)cc1 (racemic) | inactive
O=[N+]([O-])c1ccc(C2=NOC3CCCCCC23)cc1C(F)(F)F (racemic) | inactive
Fc1ccc(C2=NOC3CCCC23)cc1C(F)(F)F (racemic) | inactive
N#Cc1ccc(C2=NOC3CCCCCCC23)cc1C(F)(F)F (racemic) | inactive
N#Cc1ccc(C2=NO[C@@H]3CCC[C@H]23)cc1C(F)(F)F | inactive
O=[N+]([O-])c1ccc(C2=NOC3CCCCCCC23)cc1C(F)(F)F (racemic) | inactive
N#Cc1ccc(C2=NOC3CCCCCC23)c(C(F)(F)F)c1 (configuration not stated) | inactive
N#Cc1ccc(C2=NOC3CCCCCCC23)c(C(F)(F)F)c1 (configuration not stated) | inactive
N#Cc1ccc(C2=NOC3CCCCCCC23)c(C(F)(F)F)c1 (cis isomer) | inactive
Clc1ccc(C2=NOC3CCCCC23)cc1 (cis isomer) | inactive
Fc1ccc(C2=NOC3CCCCC23)cc1 (configuration not stated) | inactive
COc1ccc(C2=NOC3CCCCC23)cc1 (configuration not stated) | inactive
c1ccc2c(C3=NOC4CCCCC34)cccc2c1 (configuration not stated) | inactive
Fc1ccc(C2=NOC3CCCC23)c(C(F)(F)F)c1 (cis isomer; 5g) | inactive
Fc1ccc(C2=NOC3CCCCC23)c(C(F)(F)F)c1 (configuration not stated) | inactive
c1ccc(C2=NOC3CCCCC23)cc1 (cis isomer) | inactive
O=[N+]([O-])c1ccc(C2=NOC3CCCC23)c(C(F)(F)F)c1 (racemic) | inactive

Structure (SMILES) | Activity
N#Cc1cccc(C2=NOC3CCCCC23)c1C(F)(F)F (cis isomer) | inactive
O=[N+]([O-])c1ccc(C2=NO[C@H]3CCCC[C@@H]23)c(C(F)(F)F)c1 | inactive
Clc1cccc(C2=NOC3CCCCC23)c1 (cis isomer; 6n) | inactive
Fc1ccc(C2=NOC3CCCCCCC23)c(C(F)(F)F)c1 (cis isomer; 8g) | inactive
Fc1ccc(C2=NOC3CCCCC23)cc1 (cis isomer) | inactive
Clc1ccccc1C1=NOC2CCCCC12 (cis isomer) | inactive
O=[N+]([O-])c1ccc(C2=NO[C@@H]3CCCC[C@H]23)c(C(F)(F)F)c1 | inactive
Fc1ccccc1C1=NOC2CCCCC12 (configuration not stated) | inactive
COc1cccc(C2=NOC3CCCCC23)c1 (configuration not stated) | inactive
Fc1ccc(C2=NOC3CCCCCCC23)cc1C(F)(F)F (cis isomer; cis) | inactive
N#Cc1ccc(C2=NOC3CCCC23)c(C(F)(F)F)c1 (racemic) | inactive
Clc1ccc(C2=NOC3CCCCC23)cc1 (configuration not stated) | inactive
c1ccc(C2=NOC3CCCCC23)cc1 (configuration not stated) | inactive
O=[N+]([O-])c1ccc(C2=NO[C@H]3CCCCC[C@@H]23)c(C(F)(F)F)c1 | inactive
O=[N+]([O-])c1ccc(C2=NO[C@@H]3CCCCC[C@H]23)c(C(F)(F)F)c1 | inactive
COc1ccccc1C1=NOC2CCCCC12 (racemic) | inactive

target: Luciferin 4-monooxygenase (Photinus pyralis) (UniProt P08659); assay: Inhibition of Photinus pyralis recombinant luciferase at 10 uM incubated for 20 mins
Sequence (P08659 whole entry): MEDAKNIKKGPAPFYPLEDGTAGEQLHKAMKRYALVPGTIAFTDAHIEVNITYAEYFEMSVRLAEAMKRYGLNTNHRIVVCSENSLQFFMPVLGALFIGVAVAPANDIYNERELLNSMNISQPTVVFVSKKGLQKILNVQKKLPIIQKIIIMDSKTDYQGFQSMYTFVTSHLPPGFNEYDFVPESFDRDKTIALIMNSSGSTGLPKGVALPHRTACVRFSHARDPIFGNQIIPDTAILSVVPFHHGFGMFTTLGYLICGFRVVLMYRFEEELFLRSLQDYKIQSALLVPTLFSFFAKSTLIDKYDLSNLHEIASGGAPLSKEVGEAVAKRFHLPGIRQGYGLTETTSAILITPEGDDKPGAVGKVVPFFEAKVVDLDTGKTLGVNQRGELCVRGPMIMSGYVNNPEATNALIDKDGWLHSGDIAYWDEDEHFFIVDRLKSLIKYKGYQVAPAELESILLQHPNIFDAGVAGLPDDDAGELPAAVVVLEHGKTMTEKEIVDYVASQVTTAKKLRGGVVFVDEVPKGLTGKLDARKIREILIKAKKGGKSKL
Summary of the method: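 Purified firefly luciferase diluted to 0.1 μg/mL in 1x Reporter Lysis Buffer, with compound added from ethanol stocks (10⁻³–10⁻⁷ mol/L dilutions) in triplicate. Incubated 20 min at rt, then luciferase substrate added and luminescence read. Blank (lysis buffer) and ethanol-vehicle controls were included.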

Structure (SMILES) | inhibition
O=[N+]([O-])c1ccc(C2=NOC3CCCCC23)cc1 (racemic) | inactive
O=[N+]([O-])c1ccc(C2=NOC3CCCCCC23)cc1C(F)(F)F (racemic) | inactive
Fc1ccc(C2=NOC3CCCC23)cc1C(F)(F)F (racemic) | inactive
N#Cc1ccc(C2=NOC3CCCCCCC23)cc1C(F)(F)F (racemic) | inactive
N#Cc1ccc(C2=NO[C@@H]3CCC[C@H]23)cc1C(F)(F)F | inactive
O=[N+]([O-])c1ccc(C2=NOC3CCCCCCC23)cc1C(F)(F)F (racemic) | inactive
N#Cc1ccc(C2=NOC3CCCCCC23)c(C(F)(F)F)c1 (configuration not stated) | inactive
N#Cc1ccc(C2=NOC3CCCCCCC23)c(C(F)(F)F)c1 (configuration not stated) | inactive
N#Cc1ccc(C2=NOC3CCCCCCC23)c(C(F)(F)F)c1 (cis isomer) | inactive
Clc1ccc(C2=NOC3CCCCC23)cc1 (cis isomer) | inactive
Fc1ccc(C2=NOC3CCCCC23)cc1 (configuration not stated) | inactive
COc1ccc(C2=NOC3CCCCC23)cc1 (configuration not stated) | inactive
c1ccc2c(C3=NOC4CCCCC34)cccc2c1 (configuration not stated) | inactive
Fc1ccc(C2=NOC3CCCC23)c(C(F)(F)F)c1 (cis isomer; 5g) | inactive
Fc1ccc(C2=NOC3CCCCC23)c(C(F)(F)F)c1 (configuration not stated) | inactive
c1ccc(C2=NOC3CCCCC23)cc1 (cis isomer) | inactive
O=[N+]([O-])c1ccc(C2=NOC3CCCC23)c(C(F)(F)F)c1 (racemic) | inactive

Structure (SMILES) | inhibition
N#Cc1cccc(C2=NOC3CCCCC23)c1C(F)(F)F (cis isomer) | inactive
O=[N+]([O-])c1ccc(C2=NO[C@H]3CCCC[C@@H]23)c(C(F)(F)F)c1 | inactive
Clc1cccc(C2=NOC3CCCCC23)c1 (cis isomer; 6n) | inactive
Fc1ccc(C2=NOC3CCCCCCC23)c(C(F)(F)F)c1 (cis isomer; 8g) | inactive
Fc1ccc(C2=NOC3CCCCC23)cc1 (cis isomer) | inactive
Clc1ccccc1C1=NOC2CCCCC12 (cis isomer) | inactive
O=[N+]([O-])c1ccc(C2=NO[C@@H]3CCCC[C@H]23)c(C(F)(F)F)c1 | inactive
Fc1ccccc1C1=NOC2CCCCC12 (configuration not stated) | inactive
COc1cccc(C2=NOC3CCCCC23)c1 (configuration not stated) | inactive
Fc1ccc(C2=NOC3CCCCCCC23)cc1C(F)(F)F (cis isomer; cis) | inactive
N#Cc1ccc(C2=NOC3CCCC23)c(C(F)(F)F)c1 (racemic) | inactive
Clc1ccc(C2=NOC3CCCCC23)cc1 (configuration not stated) | inactive
c1ccc(C2=NOC3CCCCC23)cc1 (configuration not stated) | inactive
O=[N+]([O-])c1ccc(C2=NO[C@H]3CCCCC[C@@H]23)c(C(F)(F)F)c1 | inactive
O=[N+]([O-])c1ccc(C2=NO[C@@H]3CCCCC[C@H]23)c(C(F)(F)F)c1 | inactive
COc1ccccc1C1=NOC2CCCCC12 (racemic) | inactive

target: T2, Androgen receptor (Homo sapiens, UniProt P10275); assay: Displacement of [3H]R1881 from wild type human androgen receptor expressed in COS-1 cells co-transfected with pSG5 after 2 hrs by scintillation assay
T2 sequence (P10275 whole entry): T1 sequence (whole entry)

Structure (SMILES) | IC50 [nM]
O=[N+]([O-])c1ccc(C2=NOC3CCCCCC23)cc1C(F)(F)F (racemic) | 105
Fc1ccc(C2=NOC3CCCC23)cc1C(F)(F)F (racemic) | 1480
N#Cc1ccc(C2=NOC3CCCCCCC23)cc1C(F)(F)F (racemic) | 295
N#Cc1ccc(C2=NO[C@@H]3CCC[C@H]23)cc1C(F)(F)F | 224
O=[N+]([O-])c1ccc(C2=NOC3CCCCCCC23)cc1C(F)(F)F (racemic) | 708
O=[N+]([O-])c1ccc(C2=NOC3CCCC23)c(C(F)(F)F)c1 (racemic) | 269
O=[N+]([O-])c1ccc(C2=NO[C@H]3CCCC[C@@H]23)c(C(F)(F)F)c1 | 263
O=[N+]([O-])c1ccc(C2=NO[C@@H]3CCCC[C@H]23)c(C(F)(F)F)c1 | 129
N#Cc1ccc(C2=NOC3CCCC23)c(C(F)(F)F)c1 (racemic) | 447
O=[N+]([O-])c1ccc(C2=NO[C@H]3CCCCC[C@@H]23)c(C(F)(F)F)c1 | 389
O=[N+]([O-])c1ccc(C2=NO[C@@H]3CCCCC[C@H]23)c(C(F)(F)F)c1 | 309
